Assay results reported in BindingDB's records for doi:10.1016/j.bmc.2010.03.038 (Northwestern University, 2010).

Assays:
[1] = biological target: Voltage-dependent L-type calcium channel subunit alpha-1C (Oryctolagus cuniculus, UniProt P15381); test: Antagonist activity at rabbit Cav1.2 expressed in HEK293 cells assessed as inhibition of voltage pulse-induced calcium current by FLIPR calcium 4 assay
Outline: (§1)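 HEK293 lines stably expressing Cavβ3 and Cavα2δ-1 plus Cav1.2 α1C (rabbit) or Cav1.3 α1D (rat) were selected with zeocin/hygromycin. Calcium signals were read by FLIPR with Calcium 4 dye. IC50 came from 11-point dose-response curves. Signal percentage error (SD/mean) was 6.4% for Cav1.2 and 4.1% for Cav1.3 cells.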

[2] = biological target: Voltage-dependent L-type calcium channel subunit alpha-1D (Rattus norvegicus, UniProt P27732); test: Antagonist activity at rat Cav1.3 expressed in HEK293 cells assessed as inhibition of voltage pulse-induced calcium current by FLIPR calcium 4 assay; outline: as §1
Sequence of Voltage-dependent L-type calcium channel subunit alpha-1D (P27732 whole entry): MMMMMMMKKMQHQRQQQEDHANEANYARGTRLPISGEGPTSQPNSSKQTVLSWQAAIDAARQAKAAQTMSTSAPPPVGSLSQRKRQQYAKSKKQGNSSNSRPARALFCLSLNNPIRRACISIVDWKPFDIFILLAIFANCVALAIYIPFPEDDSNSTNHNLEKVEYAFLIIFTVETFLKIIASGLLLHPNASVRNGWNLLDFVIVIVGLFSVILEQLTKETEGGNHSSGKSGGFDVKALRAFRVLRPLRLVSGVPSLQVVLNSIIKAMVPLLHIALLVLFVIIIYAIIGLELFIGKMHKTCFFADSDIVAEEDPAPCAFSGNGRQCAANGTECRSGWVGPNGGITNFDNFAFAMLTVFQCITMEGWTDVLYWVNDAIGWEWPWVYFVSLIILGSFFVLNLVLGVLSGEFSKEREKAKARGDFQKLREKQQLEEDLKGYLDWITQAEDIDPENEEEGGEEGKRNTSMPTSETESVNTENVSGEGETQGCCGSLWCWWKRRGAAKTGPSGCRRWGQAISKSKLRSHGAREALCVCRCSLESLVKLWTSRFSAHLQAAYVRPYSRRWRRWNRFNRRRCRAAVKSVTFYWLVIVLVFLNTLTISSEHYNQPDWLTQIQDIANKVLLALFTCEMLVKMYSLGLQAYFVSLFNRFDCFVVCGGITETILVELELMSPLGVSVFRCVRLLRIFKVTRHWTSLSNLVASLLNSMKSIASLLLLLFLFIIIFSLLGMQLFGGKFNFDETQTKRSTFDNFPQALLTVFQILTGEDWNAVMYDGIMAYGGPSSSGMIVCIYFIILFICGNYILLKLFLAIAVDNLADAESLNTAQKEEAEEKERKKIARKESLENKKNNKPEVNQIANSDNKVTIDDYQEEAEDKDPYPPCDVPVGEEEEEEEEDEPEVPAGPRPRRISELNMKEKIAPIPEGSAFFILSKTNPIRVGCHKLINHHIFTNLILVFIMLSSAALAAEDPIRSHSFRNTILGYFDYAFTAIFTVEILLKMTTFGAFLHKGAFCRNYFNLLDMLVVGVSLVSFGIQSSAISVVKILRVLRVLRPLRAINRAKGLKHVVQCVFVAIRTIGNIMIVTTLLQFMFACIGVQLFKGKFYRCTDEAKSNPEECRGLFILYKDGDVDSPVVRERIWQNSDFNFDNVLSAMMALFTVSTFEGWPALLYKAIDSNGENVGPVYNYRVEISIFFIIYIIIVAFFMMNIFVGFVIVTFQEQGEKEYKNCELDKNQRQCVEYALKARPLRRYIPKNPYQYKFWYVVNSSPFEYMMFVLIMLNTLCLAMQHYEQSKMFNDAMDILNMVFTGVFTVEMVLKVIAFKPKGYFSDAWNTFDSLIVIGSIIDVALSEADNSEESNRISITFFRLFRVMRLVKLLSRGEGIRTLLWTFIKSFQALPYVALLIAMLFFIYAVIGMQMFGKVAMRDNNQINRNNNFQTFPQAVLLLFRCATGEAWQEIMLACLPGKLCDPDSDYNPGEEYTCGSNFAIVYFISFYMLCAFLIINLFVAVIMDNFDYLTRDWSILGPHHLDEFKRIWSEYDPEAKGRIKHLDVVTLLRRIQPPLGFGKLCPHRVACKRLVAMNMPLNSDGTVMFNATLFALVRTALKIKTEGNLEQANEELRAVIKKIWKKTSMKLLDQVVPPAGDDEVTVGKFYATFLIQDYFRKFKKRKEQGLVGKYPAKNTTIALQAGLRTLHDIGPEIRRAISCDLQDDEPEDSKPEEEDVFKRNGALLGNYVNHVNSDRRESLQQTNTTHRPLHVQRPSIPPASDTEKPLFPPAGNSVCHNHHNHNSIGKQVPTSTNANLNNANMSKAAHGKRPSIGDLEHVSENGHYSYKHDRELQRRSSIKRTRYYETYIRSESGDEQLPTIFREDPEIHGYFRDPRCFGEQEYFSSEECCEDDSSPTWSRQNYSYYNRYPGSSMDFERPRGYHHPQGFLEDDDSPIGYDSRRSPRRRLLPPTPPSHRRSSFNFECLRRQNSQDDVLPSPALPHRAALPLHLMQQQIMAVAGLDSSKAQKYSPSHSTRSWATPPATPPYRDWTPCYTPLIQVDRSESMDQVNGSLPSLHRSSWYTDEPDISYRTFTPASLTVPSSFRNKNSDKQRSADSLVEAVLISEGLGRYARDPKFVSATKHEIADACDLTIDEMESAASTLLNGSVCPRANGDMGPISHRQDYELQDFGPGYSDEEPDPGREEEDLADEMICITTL

Sequence of Voltage-dependent L-type calcium channel subunit alpha-1C (P15381 whole entry): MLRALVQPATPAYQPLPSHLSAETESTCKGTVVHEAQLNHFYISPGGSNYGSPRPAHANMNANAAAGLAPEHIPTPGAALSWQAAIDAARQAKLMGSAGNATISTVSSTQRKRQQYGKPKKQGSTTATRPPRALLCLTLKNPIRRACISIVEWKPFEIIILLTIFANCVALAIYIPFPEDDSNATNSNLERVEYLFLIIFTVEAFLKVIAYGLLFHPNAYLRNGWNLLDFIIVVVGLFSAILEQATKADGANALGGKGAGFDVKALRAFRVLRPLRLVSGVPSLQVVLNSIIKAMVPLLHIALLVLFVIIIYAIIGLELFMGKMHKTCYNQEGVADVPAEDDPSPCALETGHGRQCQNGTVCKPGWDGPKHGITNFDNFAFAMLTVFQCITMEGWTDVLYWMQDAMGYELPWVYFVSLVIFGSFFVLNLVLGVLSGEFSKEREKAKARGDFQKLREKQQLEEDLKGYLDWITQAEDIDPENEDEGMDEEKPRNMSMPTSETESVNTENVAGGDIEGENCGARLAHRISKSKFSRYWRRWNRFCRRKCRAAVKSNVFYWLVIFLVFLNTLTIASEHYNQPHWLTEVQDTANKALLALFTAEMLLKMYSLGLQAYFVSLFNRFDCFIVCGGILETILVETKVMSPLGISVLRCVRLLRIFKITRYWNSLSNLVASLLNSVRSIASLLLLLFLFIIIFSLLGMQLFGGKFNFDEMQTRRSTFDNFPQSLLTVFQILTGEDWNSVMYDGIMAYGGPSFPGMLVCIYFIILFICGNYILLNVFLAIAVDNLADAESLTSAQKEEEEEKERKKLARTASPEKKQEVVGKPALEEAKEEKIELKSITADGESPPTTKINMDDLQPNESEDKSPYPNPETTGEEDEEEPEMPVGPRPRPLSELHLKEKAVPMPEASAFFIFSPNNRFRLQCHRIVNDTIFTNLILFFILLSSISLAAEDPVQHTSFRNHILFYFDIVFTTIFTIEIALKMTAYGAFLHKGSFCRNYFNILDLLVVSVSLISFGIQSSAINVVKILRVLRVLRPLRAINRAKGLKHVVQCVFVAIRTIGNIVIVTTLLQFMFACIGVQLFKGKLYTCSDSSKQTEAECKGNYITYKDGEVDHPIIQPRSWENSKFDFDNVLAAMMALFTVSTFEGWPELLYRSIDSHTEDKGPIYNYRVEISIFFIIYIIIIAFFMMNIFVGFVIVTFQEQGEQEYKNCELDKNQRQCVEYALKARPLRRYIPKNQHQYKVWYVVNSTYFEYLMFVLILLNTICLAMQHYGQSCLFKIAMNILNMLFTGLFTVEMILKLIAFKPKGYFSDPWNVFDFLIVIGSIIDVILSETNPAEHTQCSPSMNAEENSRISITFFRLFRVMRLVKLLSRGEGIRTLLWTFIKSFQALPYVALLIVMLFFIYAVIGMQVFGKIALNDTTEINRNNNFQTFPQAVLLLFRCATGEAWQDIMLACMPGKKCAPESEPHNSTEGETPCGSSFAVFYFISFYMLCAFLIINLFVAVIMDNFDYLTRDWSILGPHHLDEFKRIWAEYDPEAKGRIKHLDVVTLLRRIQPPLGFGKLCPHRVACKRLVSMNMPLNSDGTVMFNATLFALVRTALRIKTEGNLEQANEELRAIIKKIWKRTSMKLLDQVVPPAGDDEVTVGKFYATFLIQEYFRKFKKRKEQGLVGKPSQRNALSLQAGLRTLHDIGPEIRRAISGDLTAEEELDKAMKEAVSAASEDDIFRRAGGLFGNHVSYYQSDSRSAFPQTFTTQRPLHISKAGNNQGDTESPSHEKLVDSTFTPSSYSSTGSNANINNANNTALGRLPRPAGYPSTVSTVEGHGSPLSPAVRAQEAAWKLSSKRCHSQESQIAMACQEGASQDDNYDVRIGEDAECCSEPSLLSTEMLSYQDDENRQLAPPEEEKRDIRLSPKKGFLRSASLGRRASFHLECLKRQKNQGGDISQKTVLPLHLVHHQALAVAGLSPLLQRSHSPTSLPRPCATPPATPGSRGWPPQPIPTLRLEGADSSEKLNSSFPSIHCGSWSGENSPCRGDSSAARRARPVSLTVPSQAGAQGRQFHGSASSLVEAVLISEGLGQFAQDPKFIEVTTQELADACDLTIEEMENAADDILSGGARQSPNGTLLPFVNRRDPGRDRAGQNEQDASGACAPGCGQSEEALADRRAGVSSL

Row | IC50 [2] | SMILES | IC50 [1]
1 | 15 nM | C=CCOC(=O)C1=C(C)N=C(C)C(C(=O)OCC)C1c1cccc([N+](=O)[O-])c1 (stereo not drawn) [3-allyl 5-ethyl 2,6-dimethyl-4-(3-nitrophenyl)-1,4-dihydropyridine-3,5-dicarboxylate] | 25 nM
2 | 15 nM | COC(=O)C1C(C)=NC(C)=C(C(=O)OCc2ccccc2)C1c1cccc([N+](=O)[O-])c1 (stereo not drawn) [3-benzyl 5-methyl 2,6-dimethyl-4-(3-nitrophenyl)-1,4-dihydropyridine-3,5-dicarboxylate] | 25 nM
3 | 10 nM | COC(=O)C1C(C)=NC(C)=C(C(=O)OC2C=CCCC2)C1c1cccc([N+](=O)[O-])c1 (stereo not drawn) [3-cyclohex-2-enyl 5-methyl 2,6-dimethyl-4-(3-nitrophenyl)-1,4-dihydropyridine-3,5-dicarboxylate] | 10 nM
4 | 10 nM | C=C(C)C(=O)OCCOC(=O)C1=C(C)N=C(C)C(C(=O)OCC)C1c1cccc([N+](=O)[O-])c1 (stereo not drawn) [3-ethyl 5-(2-(methacryloyloxy)ethyl)2,6-dimethyl-4-(3-nitrophenyl)-1,4-dihydropyridine-3,5-dicarboxylate] | 10 nM
